Yeast superoxide: yeast age-related superoxide inhibition as caloric restriction mimetic; S. cerevisiae aged cells, superoxide DHE fluorescence; active compounds read low; superoxide response (% of plate mean), % at 10 µM; 330,000 compounds, 0.18% hits; AID 2690;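 active = superoxide response under a set limit, about three screen SD below normal, cut at about 65% in these data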;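 note: yeast aged for seven days with compound at 30 °C before DHE staining; 100% = average MFI of all compound-treated wells on the plate with controls excluded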
TRPC4 act: opens the mouse TRPC4 cation channel; HEK293 TRPC4beta/mu-opioid, Fluo4 calcium fluorescence; active compounds read high; B-score at 10 µM; 310,000 compounds, 0.49% hits; AID 2237;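 active = B-score above 5 SD of library B-scores, and initial fluorescence ratio not above library mean plus 5 SD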;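 note: positive B-score marks a calcium rise read as TRPC4 activation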
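Test system: HEK293 cells stably co-expressing mouse TRPC4beta and mu-opioid receptor | Schedule: Fluo4 dye loading 45 min at room temperature, 110 s recording | Measured by: Kinetic Fluo4 calcium fluorescence, 5 s baseline at 1 Hz | Evaluation: B score of integrated ratio | Controls: Buffer (low) and maximal DAMGO (high)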
TRPC6 activator: mouse TRPC6 channel activation; HEK293-TRPC6 membrane potential dye fluorescence; active compounds read high; B-score at 10 µM; 310,000 compounds, 0.13% hits;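 active = B-score of the integrated fluorescence ratio above library mean plus 3 SD, and starting fluorescence ratio within library mean plus 5 SD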;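 note: higher score means more depolarization so channel activation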
TRPC6 inh: mouse TRPC6 channel inhibition | Q61143 | HEK293-TRPC6, membrane potential dye, ACh-evoked depolarization; active compounds read low | B-score at 10 µM | 310,000 compounds, 1.1% hits | AID 2553;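 active = B-score under library mean minus 3 SD, initial fluorescence not abnormally high, positive integrated signal ratio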;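 note: B-score derived from integrated fluorescence ratio over the kinetic read; more negative B-score means stronger inhibition of depolarization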
TRPC4 potent: TRPC4 (mouse) allosteric potentiation; HEK293 TRPC4beta/mu-opioid, DAMGO EC20, Fluo-4 Ca2+ flux; active compounds read high; 310,000 compounds, 0.42% hits; Q9QUQ5; B-score at 10 µM;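 active = B-score of calcium response area above 5 SD of library B-scores, with initial fluorescence ratio within 5 SD of library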;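 note: B-score of integrated fluorescence ratio over time as area under calcium response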
TRPC4 block: blocks the mouse TRPC4 cation channel; B-score at 10 µM; HEK293 TRPC4beta/mu-opioid, DAMGO-evoked Fluo4 calcium flux; active compounds read low; Q9QUQ5; 300,000 compounds, 0.39% hits;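 active = B-score over 3 SD under the library average, no early fluorescence shift, positive overall ratio signal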
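Assay system: HEK293 cells with stable TRPC4beta plus mu-opioid receptor expression. Dosing: single dose. Measured by: Fluo4 Ca2+ flux fluorescence. Also added: DAMGO in two steps, submaximal then maximal. Read-out: B score from integrated Fluo4 fluorescence ratio.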
TRPC4 sel inh 2: second selectivity test of TRPC6 inhibitors: effect on mouse TRPC4; AID 2776; inhibition, % at 10 µM; 920 compounds, 42% hits; HEK293 TRPC4/MOR, membrane potential dye fluorescence; channel activated by saturating DAMGO dose; shares compounds with TRPC6 inh;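 active = compounds whose fluorescence signal differed from control wells by over 3 SD, either direction, in both duplicate plates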
TRPC4 spec: selectivity of TRPC6 inhibitors: effect on mouse TRPC4; shares compounds with TRPC6 inh; HEK293 TRPC4/mu-opioid, membrane potential fluorescence; activity change, negative = inhibition, % at 10 µM; 920 compounds, 61% hits; AID 2777;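 active = rise or fall in signal beyond 3 SD of buffer-only wells in both replicate plates, either sign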;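 note: integrated kinetic ratio of fluorescence range over baseline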
HEK293 MPD ctr 2-1: second check of TRPC6 inhibitor effects in parental HEK293 cells; 920 compounds, 31% hits; shares compounds with TRPC6 inh; parental HEK293 membrane potential dye fluorescence; maximal acetylcholine challenge after compound addition; signal change vs control, % at 10 µM;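 active = membrane potential signal moving either way by over 3 SD of the maximum-effect control, in both duplicate plates, meaning non-specific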
HEK293 MPD ctr-1: parental HEK293 nonspecific activity of TRPC6 inhibitors; membrane potential signal change, % at 10 µM; shares compounds with TRPC6 inh; parental HEK293 membrane potential dye fluorescence; 920 compounds, 60% hits;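 active = membrane potential signal shifting up or down by more than 3 SD of buffer-only wells, on both duplicate plates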
HEK293 MPD ctr-2: counter-screen for TRPC6 modulators: effect in parental HEK293 cells. shares compounds with TRPC6 inh. 2,400 compounds, 51% hits. membrane potential signal change, % at 10 µM. membrane potential dye fluorescence;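 active = membrane potential signal moves up or down beyond 5 SD from buffer-only wells, on both duplicate plates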
HEK293 MPD ctr 2-2: parental HEK293 nonspecific activity of TRPC6 modulators, second screen. 2,400 compounds, 14% hits. membrane potential dye fluorescence; after compound, maximal acetylcholine stimulation. inhibition, % at 10 µM. shares compounds with TRPC6 inh;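 active = membrane potential signal drops by more than 5 SD from the mean control signal, in both duplicate plates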;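 note: plate controls were acetylcholine ECmax control wells for no effect and buffer only wells for full effect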
TRPC4 ctr mod: selectivity of TRPC6 modulators against mouse TRPC4; 2,400 compounds, 69% hits; percent change from control (negative = decrease, positive = increase), % at 10 µM; HEK293 TRPC4/mu-opioid, membrane potential fluorescence; shares compounds with TRPC6 inh; AID 488927;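 active = membrane potential signal moved up or down beyond 5 SD of buffer control wells, in both duplicate plates, actives on both sides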;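 note: plate controls were assay buffer wells for no effect and DAMGO maximal-effect wells for full effect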
TRPC4/MOR inh 2: mouse TRPC4 off-target activity of TRPC6 modulators, second screen. shares compounds with TRPC6 inh. HEK293 TRPC4/mu-opioid, membrane potential dye fluorescence; stimulated with maximal-effect DAMGO. inhibition, % at 10 µM. 2,400 compounds, 55% hits. AID 488928;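 active = drop in membrane potential signal beyond 5 SD of the control wells in both duplicate plates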;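 note: TRPC4 counter screen for TRPC6 hits run under conditions tuned for TRPC6 not TRPC4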
TRPC6 block conf: mouse TRPC6 inhibitor confirmation; shares compounds with TRPC6 inh; 3,300 compounds, 43% hits; HEK293-TRPC6, membrane potential dye, ACh-evoked depolarization; inhibition, % at 10 µM;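 active = fluorescence ratio falls more than 5 SD below the full-stimulation control mean, in both duplicate runs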;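 note: integrated fluorescence ratio of peak minus minimum over baseline after agonist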
TRPC6 act confirm: confirmation of mouse TRPC6 activators | shares compounds with TRPC6 inh | HEK293-TRPC6 membrane potential dye fluorescence, FDSS | activation, % at 10 µM | 2,800 compounds, 11% hits | AID 488961;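 active = ratio signal rise beyond 5 SD above unstimulated control wells' mean, seen in both duplicate runs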;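 note: plate controls were buffer EC0 wells for no effect and acetylcholine ECmax response for full effect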
* = called active by the depositor; i = inactive; · = no result shown. This is a sample that favours compounds with a hit; in the whole collection about 2.3% have one here.

SMILES	Yeast superoxide	TRPC4 act	TRPC6 activator	TRPC6 inh	TRPC4 potent	TRPC4 block	HEK293 MPD ctr-2	HEK293 MPD ctr 2-2	TRPC4 ctr mod	TRPC4/MOR inh 2	TRPC6 block conf	TRPC6 act confirm	others
COCCSc1nc2sc3c(c2c(=O)n1-c1ccccc1)CCN(C)C3	101.1	i	i	-7.5*	i	i	-108.0%*	i	-22.0%*	i	i	i
O=C(O)CSc1c[nH]c2ccccc12	98.7	i	i	i	i	i	·	·	·	·	·	·
COc1ccc(-n2c(C)nc3cc(C(=O)NCc4ccc5c(c4)OCO5)ccc32)cc1	103.8	i	i	i	i	i	·	·	·	·	·	·
CC1CCN(C2=C(NS(=O)(=O)c3ccc(Cl)cc3)C(=O)c3ccccc3C2=O)CC1	149.9	i	i	-6.49*	i	i	i	i	-10.5%*	51.5%*	i	i
COc1ccc(C(=O)Nc2ccc(S(=O)(=O)N3CCOCC3)cc2)cc1OC	98.9	i	i	i	i	i	·	·	·	·	·	·
Fc1ccc(C(CCNCc2ccccn2)c2ccc(Cl)cc2)cc1 (stereo not given)	96.6	i	i	-5.19*	i	i	188.5%*	i	31.0%*	74.0%*	i	·
O=C(O)C1CCCCC1C(=O)NCCc1ccc(Cl)cc1 (stereo not given)	110.2	i	i	i	i	i	·	·	·	·	·	·
COc1ccc(N2CCc3c(C)nc4c(OC)cccc4c32)cc1	100.1	i	i	-7.98*	i	i	·	·	·	·	58.2%*	i	TRPC4 sel inh 2=52.0%*;TRPC4 spec=-24.0%*;HEK293 MPD ctr 2-1=i;HEK293 MPD ctr-1=-320.0%*
COc1ccc(NC(=S)NNC(=O)C2CC2c2ccc(C)cc2)cc1 (stereo not given)	108.3	i	i	i	i	i	·	·	·	·	·	·
CN(C)CCCN(C(=O)c1ccco1)c1nc2ccc(Cl)cc2s1	104.5	i	i	-6.35*	i	i	-179.5%*	i	-35.0%*	75.5%*	49.5%*	i
CCCCN(CCCC)CCCNC(=O)C12CN(Cc3ccccc3)CC1C(c1cccc([N+](=O)[O-])c1)=NO2 (stereo not given)	109.0	i	i	-7.54*	i	i	·	·	·	·	i	i	TRPC4 sel inh 2=60.5%*;TRPC4 spec=i;HEK293 MPD ctr 2-1=i;HEK293 MPD ctr-1=i
O=C1C(NS(=O)(=O)c2ccc(Br)cc2)=C(N2CCCCC2)C(=O)c2ccccc21	174.3	i	i	-6.32*	i	i	i	i	-19.5%*	72.5%*	i	i
Cc1cccc(OCC(O)Cn2c(=N)n(CCN3CCCCC3)c3ccccc32)c1 (stereo not given)	108.8	i	i	i	i	i	·	·	·	·	·	·
Cc1ccc(-n2nc3c(N4CCC(C(=O)N5CCC(C(N)=O)CC5)CC4)nnc(C)c3c2C)cc1	76.9	i	i	i	i	i	·	·	·	·	·	·
CC(=O)c1c(C)[nH]c(C(=O)OCC(=O)Nc2cccnc2Cl)c1C	96.8	·	·	·	·	·	·	·	·	·	·	·
CC(C)(C)CNc1cc(N2CCCC2)ccc1[N+](=O)[O-]	106.2	i	i	i	i	i	·	·	·	·	·	·
O=C(NC1CCCCC1)c1sc(=S)n2c1[nH]c(=O)c1ccccc12	103.5	i	i	i	i	i	·	·	·	·	·	·
C/C=C/C=C/C(=O)N1CC[C@]23c4ccccc4N[C@H]4N(C)c5cccc6c5[C@]42CCN([C@H]6C2OC2(C)C)[C@H]13 (stereo not given in full)	93.2	i	i	-6.47*	i	i	i	i	i	30.0%*	65.5%*	·
Cc1c2c(n3c(nc4ccccc43)c1C#N)N(CCN(C)C)CC2	89.9	i	i	-10.6*	i	i	-324.0%*	95.0%*	-59.5%*	71.0%*	69.5%*	i
CCC(C)n1c(=N)c(C#N)cc2c(=O)n3cccc(C)c3nc21 (stereo not given)	126.4	i	i	i	i	i	·	·	·	·	·	·
CCC(C)n1c(=N)c(C#N)cc2c(=O)n3cc(C)ccc3nc21 (stereo not given)	107.8	i	i	-6.89*	i	i	i	i	i	i	i	i
Brc1ccc(NC2=Nc3ccccc3CC2)cc1	105.0	i	i	i	i	i	·	·	·	·	·	·
CC(C)CCN1CCN(Cc2ccoc2)CC1CCO (stereo not given)	98.4	i	i	i	i	i	·	·	·	·	·	·
COc1ccc(CCNC(=O)c2cc3c(=O)n4ccccc4nc3n(CCCN3CCOCC3)c2=N)cc1OC	131.2	i	i	i	i	i	·	·	·	·	·	·
Cc1cccn2c(=O)c3cc(C(=O)NCCc4ccccc4)c(=N)n(CCCn4ccnc4)c3nc12	116.7	i	i	-6.23*	i	i	i	100.5%*	i	i	i	i
Cc1c(OCC(=O)NCCCN2CCCC2=O)ccc2c3c(c(=O)oc12)CCC3	98.0	i	i	-6.13*	i	i	-105.0%*	i	-19.0%*	i	i	i

From PubChem BioAssay
